Assay outcomes as filed in PubChem BioAssay.
Rtt109 HAT inh = blocks Candida albicans Rtt109/Vps75 acetyltransferase activity | Q5AAJ8 | purified Rtt109/Vps75, ThioGlo CoA-SH fluorescence, 4 h | inhibition, % at 34.9 µM | 0.16% of 330,000 active;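 active = inhibition of at least 50% in every replicate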
C-LANA FP = KSHV C-LANA DNA binding inhibition; MBP-C-LANA/FAM-LBS DNA binding, fluorescence polarization; inhibition, % at 9 µM; 0.078% of 340,000 active; AID 504423;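 active = highest replicate inhibition at or above 60% at 9 µM, even if other replicates fall short; inactive = all replicates below 60% inhibition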;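 also: 0% = neutral control wells and 100% = 4 µM acridine orange control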
Keap1 Nrf2 FP = disrupts human Keap1 binding to Nrf2 peptide; Q14145; Keap1 Kelch-Nrf2 peptide fluorescence polarization, 1536-well; inhibition, % at 9.4 µM; 0.15% of 340,000 active; AID 504523; in the data active = inhibition above about 12%;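 also: human Keap1 Kelch domain with fluorescein labeled Nrf2 9mer peptide probe; 0% = neutral control wells and 100% = peptide positive control; higher means more block of Keap1 binding to Nrf2 peptide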
Target sequence (Q14145 whole entry, looked up, the tested form may be a part): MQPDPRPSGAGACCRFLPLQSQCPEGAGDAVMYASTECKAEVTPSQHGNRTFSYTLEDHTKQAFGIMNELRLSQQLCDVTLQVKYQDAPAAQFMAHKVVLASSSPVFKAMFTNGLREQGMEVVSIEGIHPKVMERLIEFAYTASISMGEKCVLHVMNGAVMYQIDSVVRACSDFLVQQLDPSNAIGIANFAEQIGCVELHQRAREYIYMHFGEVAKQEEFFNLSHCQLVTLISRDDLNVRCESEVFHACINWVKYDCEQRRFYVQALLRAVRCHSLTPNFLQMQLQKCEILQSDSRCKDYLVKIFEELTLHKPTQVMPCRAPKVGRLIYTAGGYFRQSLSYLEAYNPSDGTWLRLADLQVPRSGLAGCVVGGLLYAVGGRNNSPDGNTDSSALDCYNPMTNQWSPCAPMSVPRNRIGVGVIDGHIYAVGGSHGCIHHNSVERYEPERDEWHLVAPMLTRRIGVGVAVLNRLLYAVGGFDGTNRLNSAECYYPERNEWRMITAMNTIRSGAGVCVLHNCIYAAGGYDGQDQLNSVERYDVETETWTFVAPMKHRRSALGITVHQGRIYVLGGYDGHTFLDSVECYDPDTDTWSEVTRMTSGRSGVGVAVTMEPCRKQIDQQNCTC
Tn6 DDE FP = disrupts Tn6 cyclic peptide binding to fibrin D-Dimer-E complex | AID 720509 | Fibrin DD(E) TRITC-Tn6 fluorescence polarization displacement | inhibition, % at 8.3 µM | 0.21% of 370,000 active | P02675;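 active = inhibition above a per-campaign cutoff: mean of compounds within control limits plus 3 SD, cut at about 15% in these data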;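 also: 0% = median of all compound wells on the plate and 100% = blocking peptide control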
DDE Tn7 FP inh = DD(E)-Tn7 binding inhibition, primary FP screen. inhibition, % at 8.3 µM. P02675. FP displacement of FITC-Tn7 peptide from fibrin DD(E); 0% = median of compound wells per plate. 0.13% of 370,000 active. AID 720508;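 active = inhibition above the mean of compounds falling within the control limits plus 3 SD of them, cut at about 14% in these data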;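 also: 0% = plate median of compound wells and 100% = 10 µM Aha-Tn7 peptide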
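Measure: % inhibition scaled between sample-field median and high-control FP; Test system: human fibrin DD(E); Quantity: 2 µM final DD(E) protein; Doses: one dose, 8.3 µM nominal; Schedule: compound with protein 10 min, then 3 h after probe, room temperature; Detection: fluorescence polarization; Medium: Tris buffer with calcium and detergent, pH 7.8.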
* hit, by the source's call. Compounds with a hit are over-represented: about 0.6% of the library has one in this group of screens.

How did CSS(=O)(=O)c1cccc2cccnc12 do in these assays?
Rtt109 HAT inh: 132.2*; C-LANA FP: 0.1; Keap1 Nrf2 FP: -2.7; Tn6 DDE FP: -8.3; DDE Tn7 FP inh: -15.4

Results for Cc1ccccc1Cn1cc(COC(=O)NCCc2c[nH]c3ccccc23)nn1 ?
Tn6 DDE FP: 4.2; DDE Tn7 FP inh: 0.3

How did Cc1ccc(S(=O)(=O)N(C)C)cc1NC(=O)c1sccc1Cl do in these assays?
Rtt109 HAT inh: -4.7; C-LANA FP: -0.1; Keap1 Nrf2 FP: 4.1; Tn6 DDE FP: -7.3; DDE Tn7 FP inh: 0.9

Results for CN(C)C(CNC(=O)c1ccc(C(=O)c2ccccc2)cc1)c1ccccc1 (stereo unspecified) ?
Rtt109 HAT inh: 54.2*; C-LANA FP: 0.4; Keap1 Nrf2 FP: -4.5; Tn6 DDE FP: 7.1; DDE Tn7 FP inh: 5.5

How did COC(=O)[C@]12C[C@H](CC(=O)NCc3cccs3)C(=O)N(Cc3ccccc3)C1=C[C@H](COCc1ccccc1)O[C@@H]2C do in these assays?
Tn6 DDE FP: 1.1; DDE Tn7 FP inh: 1.7

What do the screens show for `Cc1nc2ccccc2n1CC(=O)NC1CCCC1`?
Rtt109 HAT inh: 51.3*; C-LANA FP: 1.3; Keap1 Nrf2 FP: -5.6; Tn6 DDE FP: -12.5; DDE Tn7 FP inh: -3.4

How did CC(C)CNC(=O)OCc1cn(Cc2cccc(F)c2F)nn1 do in these assays?
Tn6 DDE FP: 1.5; DDE Tn7 FP inh: 8.2

How did Cn1cccc1C(=O)N1CCN(S(=O)(=O)c2ccc(Br)s2)CC1 do in these assays?
Tn6 DDE FP: -3.6; DDE Tn7 FP inh: 4.4

What do the screens show for `CCOC(=O)C(=Cc1cc(=O)c(OC)co1)C(=O)OCC`?
Rtt109 HAT inh: 77.8*; C-LANA FP: 0.5; Keap1 Nrf2 FP: -22.6; Tn6 DDE FP: 5.2; DDE Tn7 FP inh: -0.3

Results for C/C(=N/NC(=O)c1cc(O)c(O)c(O)c1)c1ccc([N+](=O)[O-])cc1 ?
Rtt109 HAT inh: 2.7; C-LANA FP: 75.7*; Keap1 Nrf2 FP: -1.7; Tn6 DDE FP: -6.5; DDE Tn7 FP inh: 1.6

What do the screens show for `CC(=O)N1CCN(c2cc(C)nc3nc(C)nn23)CC1`?
Tn6 DDE FP: 3.7; DDE Tn7 FP inh: 2.5

Results for C=CCN1C(=O)[C@@H](CC(=O)NCc2ccc(OC)c(OC)c2)[C@]2(C(=O)OC)CCCCC=C12 ?
Tn6 DDE FP: -3.0; DDE Tn7 FP inh: 2.9

Results for COc1ccc(CNC(=O)C2(c3ccc(Cl)cc3)CC2)cc1 ?
Rtt109 HAT inh: 55.7*; C-LANA FP: 0.1; Keap1 Nrf2 FP: -3.1; Tn6 DDE FP: 8.8; DDE Tn7 FP inh: -2.3

How did Cc1ccc(NC(=S)Nc2ccc(F)cc2)cc1C do in these assays?
Rtt109 HAT inh: 50.5*; C-LANA FP: -2.1; Keap1 Nrf2 FP: 0.3; Tn6 DDE FP: 5.3; DDE Tn7 FP inh: 6.5

Results for Cc1cc(OCc2ccc(C(=O)NN=C3CCCC3)cc2)ccc1Cl ?
Rtt109 HAT inh: 55.7*; C-LANA FP: 0.0; Keap1 Nrf2 FP: -1.7; Tn6 DDE FP: 2.9; DDE Tn7 FP inh: 5.1

What do the screens show for `CC1CN(c2nc3ccccc3nc2SCC(=O)N2CCN(S(=O)(=O)c3ccc(F)cc3)CC2)CC(C)O1` (stereo unspecified)?
Tn6 DDE FP: -1.2; DDE Tn7 FP inh: 3.9

How did COCC(=O)OCC(=O)Nc1cc(C)c(C)cc1[N+](=O)[O-] do in these assays?
Rtt109 HAT inh: 50.1*; C-LANA FP: -1.9; Keap1 Nrf2 FP: -3.7; Tn6 DDE FP: 7.3; DDE Tn7 FP inh: 8.7

Results for Cc1csc2ncnc(NNC(=O)c3ccc(Cl)cc3)c12 ?
Rtt109 HAT inh: 4.4; C-LANA FP: -0.3; Keap1 Nrf2 FP: -3.1; Tn6 DDE FP: -4.8; DDE Tn7 FP inh: 3.6

Results for CCCC(=O)n1nc(-c2ccc(Cl)cc2)nc1SC ?
Rtt109 HAT inh: 2.5; C-LANA FP: 78.4*; Keap1 Nrf2 FP: 0.0; Tn6 DDE FP: -1.1; DDE Tn7 FP inh: 1.1

What do the screens show for `CCOc1ccc(NC(=S)NC(=O)/C=C/c2ccco2)cc1`?
Rtt109 HAT inh: -2.6; C-LANA FP: 1.7; Keap1 Nrf2 FP: -3.4; Tn6 DDE FP: -2.3; DDE Tn7 FP inh: 5.7

How did CN(CCC#N)C(=O)COC(=O)C1c2ccccc2Oc2ccccc21 do in these assays?
Rtt109 HAT inh: -24.6; C-LANA FP: -0.4; Keap1 Nrf2 FP: -4.5; Tn6 DDE FP: 0.7; DDE Tn7 FP inh: 0.3
